Experimental data reported in ChEMBL document CHEMBL3352723, “6-(Hetero)Arylpurine nucleotides as inhibitors of the oncogenic target DNPH1: synthesis, structural studies and cytotoxic activities” (Eur J Med Chem, 2014).
Activity calls are given as the source filed them. No cut-off for these calls is given here.

Experiments:
[1] = Cytotoxicity against human HCT15 cells after 72 hrs by MTT assay; conditions: HCT-15, 72 h
[2] = Cytotoxicity against human HCT15 cells at 10 uM after 72 hrs by MTT assay; conditions: HCT-15, 72 h, read-out: INH
[3] = tested on: MCF7; experiment: Cytotoxicity against human MCF7 cells at 10 uM after 72 hrs by MTT assay; conditions: MCF7, 72 h, read-out: INH
[4] = Cytotoxicity against human HCT116 cells after 72 hrs by MTT assay; format: functional, cell-based; conditions: HCT-116, 72 h
How it was run: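 Cells grown in RPMI 1640 with L-glutamine, 10% FCS, penicillin/streptomycin and fungizone at 37 °C under 5% CO2. Seeding was 2000 cells/well for HCT116 and HL60 and 600 for HCT15; compounds added after 24 h in DMSO (1% final). Viable cells read at 490 nm with MTS reagent.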

[5] = Cytotoxicity against human HL60 cells after 72 hrs by MTT assay; conditions: HL-60, 72 h
[6] = Cytotoxicity against human HL60 cells at 10 uM after 72 hrs by MTT assay; conditions: HL-60, 72 h, read-out: INH
[7] = Cytotoxicity against human PC3 cells at 10 uM after 72 hrs by MTT assay; conditions: PC-3, 72 h, read-out: INH
[8] = Cytotoxicity against human HCT116 cells at 10 uM after 72 hrs by MTT assay; conditions: HCT-116, 72 h, read-out: INH
[9] = tested on: HCT-116; conditions: Homo sapiens, 10 uM
[10] = tested on: HCT-15; conditions: Homo sapiens, 10 uM
[11] = tested on: PC-3; conditions: Homo sapiens, 10 uM
[12] = tested on: HL-60; conditions: Homo sapiens, 10 uM

**Q.** With `O=P(O)(O)OC[C@H]1O[C@@H](n2cnc3c(-c4ccoc4)ncnc32)[C@H](O)[C@@H]1O` as the compound, how does the IC50 [1] read?
**A.** The IC50 was 1.3 µM.

**Q.** What about the inhibition at 10 µM [2] of the same compound?
**A.** Its inhibition at 10 µM is > 90%.

**Q.** And the inhibition at 10 µM [3]?
**A.** The inhibition at 10 µM was > 90%.

**Q.** What about the IC50 [4] of the same compound?
**A.** Its IC50 is 5.5 µM.

**Q.** And the IC50 [5]?
**A.** The IC50 was 15.4 µM.

**Q.** And the inhibition at 10 µM [6]?
**A.** The inhibition at 10 µM was > 90%.

**Q.** What about the inhibition at 10 µM [7] of the same compound?
**A.** The inhibition at 10 µM was > 90%.

**Q.** What about the inhibition at 10 µM [8] of the same compound?
**A.** The inhibition at 10 µM was > 90%.

**Q.** For `O=C(O)c1ccc(-c2cccc(-c3ncnc4c3ncn4[C@@H]3O[C@H](COP(=O)(O)O)[C@@H](O)[C@H]3O)c2)cc1`, which inhibition [9] is on record?
**A.** The inhibition was “inactive”.

**Q.** What about the inhibition [10] of the same compound?
**A.** Its inhibition is “inactive”.

**Q.** And the inhibition at 10 µM [3]?
**A.** The inhibition at 10 µM was > 90%.

**Q.** What about the inhibition [11] of the same compound?
**A.** Its inhibition is “inactive”.

**Q.** And the inhibition [12]?
**A.** The inhibition was “inactive”.

**Q.** For `O=P(O)(O)OC[C@H]1O[C@@H](n2cnc3c(NCc4ccccc4)ncnc32)[C@H](O)[C@@H]1O`, which IC50 [1] is on record?
**A.** The IC50 was 0.8 µM.

**Q.** What about the IC50 [4] of the same compound?
**A.** Its IC50 is 7.7 µM.

**Q.** And the IC50 [5]?
**A.** Its IC50 is 5 µM.

**Q.** With `O=P(O)(O)OC[C@H]1O[C@@H](n2cnc3c(-c4ccccc4)ncnc32)[C@H](O)[C@@H]1O` as the compound, how does the IC50 [1] read?
**A.** Its IC50 is 0.7 µM.

**Q.** What about the inhibition at 10 µM [2] of the same compound?
**A.** The inhibition at 10 µM was > 90%.

**Q.** What about the inhibition at 10 µM [3] of the same compound?
**A.** The inhibition at 10 µM was > 90%.

**Q.** And the IC50 [4]?
**A.** The IC50 was 3.2 µM.

**Q.** And the IC50 [5]?
**A.** The IC50 was 1.7 µM.

**Q.** What about the inhibition at 10 µM [6] of the same compound?
**A.** The inhibition at 10 µM was > 90%.

**Q.** What about the inhibition at 10 µM [7] of the same compound?
**A.** Its inhibition at 10 µM is > 90%.

**Q.** What about the inhibition at 10 µM [8] of the same compound?
**A.** Its inhibition at 10 µM is > 90%.

**Q.** What does the source list for `O=P(O)(O)OC[C@H]1O[C@@H](n2cnc3c(-c4ccc(O)cc4)ncnc32)[C@H](O)[C@@H]1O`?
**A.** IC50 [1]: 0.3 µM; inhibition at 10 µM [2]: > 90%; inhibition at 10 µM [3]: > 90%; IC50 [4]: 4.1 µM; IC50 [5]: 0.5 µM; inhibition at 10 µM [6]: > 90%; inhibition at 10 µM [7]: > 90%; inhibition at 10 µM [8]: > 90%

**Q.** Which results are given for `O=P(O)(O)OC[C@H]1O[C@@H](n2cnc3c(-c4ccc5cc[nH]c5c4)ncnc32)[C@H](O)[C@@H]1O`?
**A.** IC50 [1]: 1.4 µM; inhibition at 10 µM [2]: > 90%; inhibition at 10 µM [3]: > 90%; IC50 [4]: > 80 µM; IC50 [5]: 0.5 µM; inhibition at 10 µM [6]: > 90%; inhibition at 10 µM [7]: > 90%; inhibition at 10 µM [8]: > 90%

**Q.** Which IC50 [1] does the source give for `O=P(O)(O)OC[C@H]1O[C@@H](n2cnc3c(-c4ccc(Cl)s4)ncnc32)[C@H](O)[C@@H]1O` here?
**A.** The IC50 was 1 µM.

**Q.** And the inhibition at 10 µM [2]?
**A.** The inhibition at 10 µM was > 90%.

**Q.** And the inhibition at 10 µM [3]?
**A.** Its inhibition at 10 µM is > 90%.

**Q.** And the IC50 [5]?
**A.** Its IC50 is 6.5 µM.

**Q.** And the inhibition at 10 µM [6]?
**A.** Its inhibition at 10 µM is > 90%.

**Q.** What about the inhibition at 10 µM [7] of the same compound?
**A.** The inhibition at 10 µM was > 90%.

**Q.** What about the inhibition at 10 µM [8] of the same compound?
**A.** Its inhibition at 10 µM is > 90%.

**Q.** What does the source list for `O=P(O)(O)OC[C@H]1O[C@@H](n2cnc3c(-c4cccc(Br)c4)ncnc32)[C@H](O)[C@@H]1O`?
**A.** IC50 [1]: 0.6 µM; inhibition at 10 µM [2]: > 90%; inhibition at 10 µM [3]: > 90%; IC50 [5]: 3.9 µM; inhibition at 10 µM [6]: > 90%; inhibition at 10 µM [7]: > 90%; inhibition at 10 µM [8]: > 90%

**Q.** For `O=P(O)(O)OC[C@H]1O[C@@H](n2cnc3c(-c4cccc(-c5cccc6c5sc5ccccc56)c4)ncnc32)[C@H](O)[C@@H]1O`, which inhibition [9] is on record?
**A.** Its inhibition is “inactive”.

**Q.** And the inhibition [10]?
**A.** Its inhibition is “inactive”.

**Q.** And the inhibition at 10 µM [3]?
**A.** Its inhibition at 10 µM is > 90%.

**Q.** And the inhibition [11]?
**A.** Its inhibition is “inactive”.

**Q.** And the inhibition [12]?
**A.** The inhibition was “inactive”.
